We go through 38 molecules from ChEMBL document CHEMBL3393005, “Design and synthesis of novel 2-pyrazoline-1-ethanone derivatives as selective MAO inhibitors” (Bioorg Med Chem, 2015).

Data set [1] concerns the target T1, Amine oxidase [flavin-containing] A (Homo sapiens, UniProt P21397).
T1 sequence (P21397 whole entry): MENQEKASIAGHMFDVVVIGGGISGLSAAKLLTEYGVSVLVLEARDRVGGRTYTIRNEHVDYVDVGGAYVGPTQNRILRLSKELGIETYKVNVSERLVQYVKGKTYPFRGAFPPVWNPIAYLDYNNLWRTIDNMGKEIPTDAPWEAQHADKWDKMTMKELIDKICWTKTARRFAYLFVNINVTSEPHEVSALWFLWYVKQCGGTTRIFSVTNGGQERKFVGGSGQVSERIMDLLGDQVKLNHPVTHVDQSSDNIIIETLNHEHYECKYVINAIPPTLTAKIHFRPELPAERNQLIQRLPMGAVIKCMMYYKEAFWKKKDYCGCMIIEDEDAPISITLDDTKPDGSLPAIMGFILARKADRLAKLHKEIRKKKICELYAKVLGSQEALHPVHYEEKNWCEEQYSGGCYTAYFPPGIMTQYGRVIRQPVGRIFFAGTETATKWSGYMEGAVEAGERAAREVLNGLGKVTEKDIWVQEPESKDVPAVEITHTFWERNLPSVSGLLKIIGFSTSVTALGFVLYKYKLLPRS
The data set can be described thus: Inhibition of human recombinant MAO-A using p-tyramine as substrate assessed as production of H2O2 incubated for 15 mins prior to substrate addition measured after 20 mins by microplate fluorescence reader analysis.

The species entered for the next data set is Homo sapiens. The experiment in a line: Selectivity index, ratio of IC50 for human recombinant MAO-B to IC50 for human recombinant MAO-A. An outline of the steps:
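SI = IC50(MAO-B)/IC50(MAO-A), both from the same Amplex Red/p-tyramine H2O2 fluorimetric assay. Each isoform came from microsomes of baculovirus-infected insect cells: MAO-A at 1.1 µg, MAO-B at 7.5 µg, matched to equal velocity.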

Data set [2] addresses T2, Amine oxidase [flavin-containing] B (Homo sapiens, UniProt P27338).
T2 sequence (P27338 whole entry): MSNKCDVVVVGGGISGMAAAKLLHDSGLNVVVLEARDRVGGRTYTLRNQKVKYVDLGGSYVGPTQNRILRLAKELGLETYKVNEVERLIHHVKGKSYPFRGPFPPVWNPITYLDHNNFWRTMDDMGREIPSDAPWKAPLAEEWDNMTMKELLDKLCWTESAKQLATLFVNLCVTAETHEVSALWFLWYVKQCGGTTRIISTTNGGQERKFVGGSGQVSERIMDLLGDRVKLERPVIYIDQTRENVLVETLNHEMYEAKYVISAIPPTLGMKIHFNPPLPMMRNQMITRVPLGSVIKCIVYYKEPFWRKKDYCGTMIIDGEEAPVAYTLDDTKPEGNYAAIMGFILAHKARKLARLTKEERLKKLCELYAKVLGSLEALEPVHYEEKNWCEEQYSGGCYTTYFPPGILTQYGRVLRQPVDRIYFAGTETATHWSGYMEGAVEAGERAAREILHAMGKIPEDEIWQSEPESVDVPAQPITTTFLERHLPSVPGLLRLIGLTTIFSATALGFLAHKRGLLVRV
The experiment in a line: Inhibition of human recombinant MAO-B using p-tyramine as substrate assessed as production of H2O2 incubated for 15 mins prior to substrate addition measured after 20 mins by microplate fluorescence reader analysis.

Data set [3] has as its target T1, Amine oxidase [flavin-containing] A. The experiment in a line: Inhibition of human recombinant MAO-A using p-tyramine as substrate assessed as production of H2O2 incubated for 15 mins prior to substrate addition at 60 uM […] by microplate fluorescence reader analysis. As to conditions: 20 min; call rule not given here.
The target in data set [4] is T2, Amine oxidase [flavin-containing] B. The experiment in a line: Inhibition of human recombinant MAO-B using p-tyramine as substrate assessed as production of H2O2 incubated for 15 mins prior to substrate addition at 60 uM measured after 20 mins by microplate fluorescence reader analysis.

Each structure is given as a SMILES string.

The term IC50 denotes the concentration needed to halve the response being measured. Turning to `CC1=NN(C(=O)CN2CCCCC2)C(c2cc(Br)cc(Br)c2O)C1` (centres undefined), the IC50 in data set [1] is 7.8 µM; in data set [2], 49.9 µM. Moreover, the Ratio IC50 in the data set filed under Homo sapiens came to 6.4.
For `Cc1ccc(C2=NN(C(=O)CN3CCCCC3)C(c3cc(Cl)ccc3O)C2)cc1` (centres undefined), in that order: 14.4 µM, 56.2 µM and 3.9.
For `O=C(CN1CCCCC1)N1N=C(c2ccccc2)CC1c1ccccc1O` (centres undefined), in that order: 9.51 µM, 50.6 µM and 5.3.
For `O=C(CN1CCNCC1)N1N=C(c2ccc(F)cc2)CC1c1cc(Cl)ccc1O` (centres undefined), in that order: 2.4 µM, 58.9 µM and 24.5.
`O=C(CN1CCOCC1)N1N=C(c2ccc(F)cc2)CC1c1cc(Cl)ccc1O` (centres undefined): the results for the IC50 in data set [1] and in data set [2] were 24.3 µM and 30.2 µM, respectively. Also, the Ratio IC50 in the data set listed under Homo sapiens amounted to 1.2.
`CC1=NN(C(=O)CN2CCC(=O)CC2)C(c2cc(Br)cc(Br)c2O)C1` (centres undefined): the IC50 came out at 8.38 µM in data set [1] and 58.9 µM in data set [2]. Besides, the Ratio IC50 in the data set listed under Homo sapiens was 7.
Turning to `CC1=NN(C(=O)CN2CCC(CO)CC2)C(c2cc(Br)cc(Br)c2O)C1` (centres undefined), the figures for the IC50 in data set [1] and in data set [2] were 25.7 µM and 30.1 µM, respectively. Moreover, in the data set listed under Homo sapiens, the Ratio IC50 was 1.2.
As to `O=C(Cn1ccnc1)N1N=C(c2ccccc2)CC1c1ccccc1O` (centres undefined), the Ratio IC50 in the data set listed under Homo sapiens was found to be 1. In data set [2], the IC50 stood at 59.4 µM. In data set [3], the “inhibition (INH)” value is given as “Not Active”.
Take `COc1ccc(C2=NN(C(=O)Cn3ccnc3)C(c3ccccc3O)C2)cc1` (centres undefined): the INH entry in data set [4] is recorded as “Not Active”. Also, the “inhibition (INH)” value in data set [3] was “Not Active”.
Regarding `COc1ccc(C2=NN(C(=O)Cn3ccnc3)C(c3cc(Cl)ccc3O)C2)cc1` (centres undefined), in data set [4], the INH entry is recorded as “Not Active”. Besides, the “inhibition (INH)” value in data set [3] is reported as “Not Active”.
In the case of `O=C(CN1CCCCC1)N1N=C(c2ccc(F)cc2)CC1c1cc(Cl)ccc1O` (centres undefined), the half-inhibitory concentration (IC50) in data set [1] was 3.72 µM. In addition, the Ratio IC50 in the data set listed under Homo sapiens is 16.1. Besides, the INH result in data set [4] is listed as “Not Active”.
For `COc1ccc(C2=NN(C(=O)CN3CCCCC3)C(c3cc(Cl)ccc3O)C2)cc1` (centres undefined), in that order: 9.65 µM, 6.2 and “Not Active”.
For `CC1=NN(C(=O)CN2CCC(O)CC2)C(c2cc(Br)cc(Br)c2O)C1` (centres undefined), in that order: 12.4 µM, 4.8 and “Not Active”.
On to `O=C(CN1CCOCC1)N1N=C(c2ccccc2)CC1c1ccccc1O` (centres undefined), for which the half-inhibitory concentration (IC50) in data set [1] was 23.2 µM. The Ratio IC50 in the data set filed under Homo sapiens worked out at 2.6. Besides, the INH entry in data set [4] was “Not Active”.
As to `C#CCN(C)[C@H](C)Cc1ccccc1` [SELEGILINE], in data set [3], the “inhibition (INH)” value is “Not Active”.
For the molecule `Cc1ccc(C2=NN(C(=O)CN3CCOCC3)C(c3cc(Cl)ccc3O)C2)cc1` (centres undefined), in data set [1], the IC50 was 27 µM. Moreover, the Ratio IC50 in the data set filed under Homo sapiens turned out to be 2.2. Further, the INH result in data set [4] is reported as “Not Active”.
Consider `O=C(CN1CCOCC1)N1N=C(c2ccc(Cl)cc2)CC1c1ccccc1O` (centres undefined), for which the concentration for half-maximal inhibition (IC50) in data set [1] turned out to be 21.2 µM; in data set [2], 31.5 µM. In addition, in the data set listed under Homo sapiens, the Ratio IC50 came to 1.5.
Take `Cc1ccc(C2=NN(C(=O)Cn3ccnc3)C(c3ccccc3O)C2)cc1` (centres undefined): the Ratio IC50 in the data set filed under Homo sapiens stood at 0.69. Besides, in data set [2], the IC50 amounted to 41.3 µM. The “inhibition (INH)” value in data set [3] was “Not Active”.
Regarding `O=C(CBr)N1N=C(c2ccc(F)cc2)CC1c1ccccc1O` (centres undefined), the concentration for half-maximal inhibition (IC50) in data set [1] came to 6 µM; in data set [2], 52.9 µM. Moreover, the Ratio IC50 in the data set listed under Homo sapiens is 8.8.
For `O=C(CN1CCOCC1)N1N=C(c2ccc(Cl)cc2)CC1c1cc(Cl)ccc1O` (centres undefined), in that order: 31.2 µM, 55.1 µM and 1.8.
For `COc1ccc(C2=NN(C(=O)CN3CCCCC3)C(c3ccccc3O)C2)cc1` (centres undefined), in that order: 12.7 µM, 59.4 µM and 4.7.
Consider `Cc1ccc(C2=NN(C(=O)CN3CCCCC3)C(c3ccccc3O)C2)cc1` (centres undefined), for which the values for the half-inhibitory concentration (IC50) in data set [1] and in data set [2] were 11.3 µM and 45.6 µM, respectively. Besides, the Ratio IC50 in the data set filed under Homo sapiens was determined as 4.
With `O=C(CN1CCCCC1)N1N=C(c2ccc(Cl)cc2)CC1c1ccccc1O` (centres undefined), the figures for the IC50 in data set [1] and in data set [2] were 7.25 µM and 40.1 µM, respectively. The Ratio IC50 in the data set listed under Homo sapiens worked out at 5.5.
Regarding `O=C(Cn1ccnc1)N1N=C(c2ccc(F)cc2)CC1c1ccccc1O` (centres undefined), in data set [1], the IC50 was 26.3 µM. Also, in the data set listed under Homo sapiens, the Ratio IC50 was 2.3. In addition, the INH result in data set [4] is given as “Not Active”.
Consider `CC1=NN(C(=O)CN2CCCCC2)C(c2cc(Cl)ccc2O)C1` (centres undefined), for which the IC50 in data set [1] came to 10.5 µM; in data set [2], 55.9 µM. Besides, the Ratio IC50 in the data set listed under Homo sapiens was 5.3.
For `COc1ccc(C2=NN(C(=O)CN3CCOCC3)C(c3cc(Cl)ccc3O)C2)cc1` (centres undefined), in that order: 18.3 µM, 56.5 µM and 3.1.
For `O=C(CN1CCCCC1)N1N=C(c2ccc(F)cc2)CC1c1ccccc1O` (centres undefined), in that order: 8.02 µM, 47.4 µM and 5.9.
As to `O=C(CN1CCCCC1)N1N=C(c2ccc(Cl)cc2)CC1c1cc(Cl)ccc1O` (centres undefined), the IC50 came out at 6.01 µM in data set [1] and 44.1 µM in data set [2]. Further, the Ratio IC50 in the data set listed under Homo sapiens was found to be 7.3.
With `Cc1ccc(C2=NN(C(=O)CBr)C(c3cc(Cl)ccc3O)C2)cc1` (centres undefined), the IC50 in data set [1] came to 5.22 µM. Besides, the Ratio IC50 in the data set listed under Homo sapiens was determined as 11.5. Further, the INH result in data set [4] is “Not Active”.
In the case of `O=C(Cn1ccnc1)N1N=C(c2ccc(F)cc2)CC1c1cc(Cl)ccc1O` (centres undefined), in data set [4], the INH entry was “Not Active”. For the same molecule, in data set [3], the “inhibition (INH)” value was “Not Active”.
Regarding `COc1ccc(C2=NN(C(=O)CN3CCOCC3)C(c3ccccc3O)C2)cc1` (centres undefined), the 50% inhibitory concentration (IC50) in data set [1] came out at 24.5 µM. For the same molecule, in the data set filed under Homo sapiens, the Ratio IC50 amounted to 2.5. The INH result in data set [4] is given as “Not Active”.
For `CC1=NN(C(=O)CN2CCNCC2)C(c2cc(Br)cc(Br)c2O)C1` (centres undefined), in that order: 2 µM, 30 and “Not Active”.
As for `CC1=NN(C(=O)Cn2ccnc2)C(c2cc(Cl)ccc2O)C1` (centres undefined), the concentration for half-maximal inhibition (IC50) in data set [1] came out at 30.3 µM. Moreover, the Ratio IC50 in the data set filed under Homo sapiens worked out at 2. Further, the INH result in data set [4] is given as “Not Active”.
For `Cc1ccc(C2=NN(C(=O)CN3CCOCC3)C(c3ccccc3O)C2)cc1` (centres undefined), in that order: 20 µM, 3 and “Not Active”.
For `Cc1ccc(C2=NN(C(=O)Cn3ccnc3)C(c3cc(Cl)ccc3O)C2)cc1` (centres undefined), in the data set listed under Homo sapiens, the Ratio IC50 stood at 0.27. Moreover, in data set [2], the IC50 stood at 16.1 µM. The “inhibition (INH)” value in data set [3] is “Not Active”.
As to `O=C(CN1CCOCC1)N1N=C(c2ccc(F)cc2)CC1c1ccccc1O` (centres undefined), in data set [1], the IC50 worked out at 16.9 µM. In addition, in the data set listed under Homo sapiens, the Ratio IC50 amounted to 3.6. In data set [4], the INH result is given as “Not Active”.
As for `CC1=NN(C(=O)CN2CCN(CCO)CC2)C(c2cc(Br)cc(Br)c2O)C1` (centres undefined), the figures for the half-inhibitory concentration (IC50) in data set [1] and in data set [2] were 12.3 µM and 42.3 µM, respectively. Besides, in the data set listed under Homo sapiens, the Ratio IC50 is 3.4.
For `CC1=NN(C(=O)CN2CCOCC2)C(c2cc(Cl)ccc2O)C1` (centres undefined), in that order: 13.1 µM, 41.8 µM and 3.2.
